Out of some 300,000 compounds screened, about 1,000 (0.33%) were called active.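 Rule for the calls: active = inhibition above the mean of all tested compounds plus 3 SD, set per screening campaign (cut at about 45% in these data); inactive = the rest.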 This excerpt belongs to a sample that is enriched for actives.
The compounds below were run on HCV core protein (residues 1-106) dimerization (assay: inhibitors of HCV core protein dimerization, primary screen, biochemical, TR-FRET, high-throughput (AID 1899)). Conditions: TR-FRET GST/Flag-core106 dimerization, 1536-well; at 5 µM; stronger effect = higher value.
Method in brief: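 System – GST-tagged and Flag-tagged HCV core protein residues 1-106 · Repeats – one well for each compound · Technique – TR-FRET 671 and 617 nm emission · Doses – one concentration, 5 µM, in 0.5% DMSO · Times – 4 h, 22.5 °C incubation · Also added – Eu donor and XL665 acceptor anti-tag antibodies · Measure – percent inhibition of core106 dimerization signal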

Row | SMILES | inhibition
1 | Cc1nn(C(=O)c2ccoc2C)c(N)c1-c1ccccc1 | -11.9% (inactive)
2 | O=C(Nc1ccncc1)c1cc(-c2ccccn2)nc2ccc(Br)cc12 | -6.91% (inactive)
3 | COC(=O)CCCC1=CC2=CC(=O)C(C)(OC(=O)c3cccs3)C(=O)C2=CN1CC(C)C (configuration not stated) | 11.6% (inactive)
4 | CCOc1cc(NC(=S)NCCCOC)c(OCC)cc1NC(=O)c1ccco1 | -1.9% (inactive)
5 | Cc1cc(S(=O)(=O)N2CCOCC2)ccc1OCC(=O)Nc1cccc(C(F)(F)F)c1 | 0.78% (inactive)
6 | CCn1cc(C(=O)N2CC(C)CC(C)C2)c(=O)c2cc(S(=O)(=O)N3CCCC3)ccc21 (configuration not stated) | -3.07% (inactive)
7 | COc1ccc2c(CN3CCN(S(=O)(=O)c4cccs4)CC3)cc(=O)oc2c1 | 11.7% (inactive)
8 | COc1ccc(S(=O)(=O)N2CCOC23CCN(S(=O)(=O)c2ccc([N+](=O)[O-])cc2)CC3)cc1 | 7.35% (inactive)
9 | O=C1CN(C(=O)COc2c(Cl)cccc2Cl)c2ccccc2N1 | 1.42% (inactive)
10 | CCn1cc(/C=C(\NC(=O)c2cc(OC)c(OC)c(OC)c2)C(=O)N2CCN(C)CC2)c2ccccc21 | -12.2% (inactive)
11 | Cn1c2ccccc2c(=O)c2c(=O)n(Cc3ccco3)c(COc3ccccc3)nc21 | 47.9% (active)
12 | Cc1ccc(N=C2NC(=O)/C(=C/C=C/c3ccco3)S2)cc1C | 61.8% (active)
13 | Fc1ccc(-c2ccc(NCCN3CCOCC3)nn2)cc1 | -9.05% (inactive)
14 | CCC(Cc1ccccc1)NS(=O)(=O)c1ccc2c(c1)NC(=O)CS2 (configuration not stated) | 6.21% (inactive)
15 | CCC(C)Cn1c(O)cc2nn(-c3nc4ccccc4s3)c(=O)c-2c1C (configuration not stated) | 55.2% (active)
16 | Cc1ccc(/C=N/NC(=O)COc2ccccc2-c2ccccc2)cc1 | -1.07% (inactive)
17 | Cc1cc(/C=C2/C(=N)N3C(=NC2=O)SN=C3S(C)(=O)=O)c(C)n1-c1ccccc1 | 18.8% (inactive)
18 | Cc1ccc(NC(=O)CN(C)C(=O)COC(=O)C(C)(C)Oc2ccc(Cl)cc2)cc1 | 2.08% (inactive)
19 | O=C(N/N=C/C=C/c1ccco1)c1cccs1 | 11.6% (inactive)

Row | SMILES | inhibition
20 | Cc1cccc(C(=O)OC(C)C(=O)NC2CCCc3ccccc32)c1O (configuration not stated) | -6.15% (inactive)
21 | CC(c1ccco1)N(C(=O)c1ccc(S(=O)(=O)N2CCCCC2)cc1)c1ccccn1 (configuration not stated) | -1.02% (inactive)
22 | Fc1cccc(Cl)c1CSc1ccc(-c2ccco2)nn1 | 19.9% (inactive)
23 | COc1ccc(S(=O)(=O)N2CCN(c3ncnc4c(-c5ccccc5)nsc34)CC2)cc1 | 5.78% (inactive)
24 | O=C(COc1ccc([N+](=O)[O-])cc1)Nc1ccc(N2CCCC2)cc1 | 9.26% (inactive)
25 | COc1ccc(OC)c(NC(=O)N[C@H](Cc2ccccc2)C(=O)NN)c1 | -4.04% (inactive)
26 | CCC(C)(C)n1nnnc1CN1CCN(c2nc3ccc(C)cc3cc2C#N)CC1 | 20.6% (inactive)
27 | CCOc1ccccc1/C=c1\sc2nc(-c3ccco3)nn2c1=O | 62.2% (active)
28 | CCOC(=O)N1CCN(C(=O)CSc2nc(C)nc3c2c(=O)n(C)c(=O)n3C)CC1 | -1.3% (inactive)
29 | CN(C(=O)COc1nnc(-c2cccs2)c(-c2cccs2)n1)c1ccccc1 | 49% (active)
30 | O=C(COc1ccc(/C=N/NC(=O)c2ccc(O)cc2)cc1)Nc1ccc([N+](=O)[O-])cc1 | 55.5% (active)
31 | Cc1ccc(-n2ncc3c2CC(C)(C)CC3NC(=O)CCc2cnn(C)c2)cc1 (configuration not stated) | -3.34% (inactive)
32 | CCCc1nc2c(c(=O)c3ccccc3n2C)c(=O)n1-c1cc(C)cc(C)c1 | 16.2% (inactive)
33 | COc1cccc(NC(=O)c2ccccc2N(Cc2ccccc2)S(C)(=O)=O)c1 | 1.86% (inactive)
34 | COc1ccc2oc(=O)c(C(=O)NCc3ccccn3)cc2c1 | -1.18% (inactive)
35 | O=S(=O)(Nc1ccc(O)c2ccccc12)c1ccc(OC(F)(F)F)cc1 | -9.45% (inactive)
36 | O=C(N=C1SC2CS(=O)(=O)CC2N1c1cc(Cl)ccc1Cl)C1CC1 (configuration not stated) | -2.57% (inactive)
37 | CCCn1c(O)c(CN2CCCC(C)C2)c(C)c(C#N)c1=O (configuration not stated) | -8.8% (inactive)
38 | COc1ccc2c(c1)C(c1cccs1)=NNC(c1cccnc1)=N2 | 48.7% (active)

Row | SMILES | inhibition
39 | CN1C/C(=C/c2cccs2)C(=O)/C(=C\c2cccs2)C1 | 6.47% (inactive)
40 | COc1ccc(C(=O)COC(=O)Cn2cnc3c2c(=O)n(C)c(=O)n3C)c(OC)c1 | -0.66% (inactive)
41 | CC(C)(C)OC(=O)NCCCC1=CC2=CC(=O)C(C)(OC(=O)c3ccco3)C(=O)C2=CO1 (configuration not stated) | 28.9% (inactive)
42 | Cc1noc(/C=C/c2ccco2)c1S(=O)(=O)N1CCC(C(=O)N2CCc3ccccc32)CC1 | 66.4% (active)
43 | CCC(=O)Nc1c(C)n[nH]c1C | 1.83% (inactive)
44 | O=C(O)CSc1nccn1-c1cccc(Cl)c1 | -3.31% (inactive)
45 | Cn1cccc1C(=O)NC(=O)COC(=O)Cc1coc2ccc3ccccc3c12 | 60.3% (active)
46 | O=C(CN1CCN(S(=O)(=O)/C=C/c2ccccc2)CC1)NC(=O)NCc1ccco1 | 47.9% (active)
47 | C[C@H]1CCC(=O)N([C@H](CSc2ccccc2)Cc2ccccc2)CC1 | -3.23% (inactive)
48 | O=C(CCCN1C(=O)/C(=C/c2ccccc2)SC1=S)Nc1ccc(O)cc1 | 0.73% (inactive)
49 | COc1ccc(S(=O)(=O)N/N=C\c2ccc(OC)c(COc3ccc(C)cc3[N+](=O)[O-])c2)cc1 | 56% (active)
50 | CC1CCCN(c2ccc(C(=O)NCCc3ccccc3)cn2)C1 (configuration not stated) | -2.49% (inactive)
51 | CSc1ccc(-c2c(C#N)c(N)nc3c2c(C)nn3-c2ccccc2)cc1 | 49.1% (active)
52 | CN(C(=O)COC(=O)c1cc(-c2ccco2)nc2ccccc12)C1CCS(=O)(=O)C1 (configuration not stated) | 77.2% (active)
53 | CN(C)c1ccc(C(=S)N2CCN(C(=S)Nc3ccc(Cl)cc3)CC2)cc1 | 13% (inactive)
54 | C=CCn1c(C)cc(C2=NNC(=NCC)SC2)c1C | -4.1% (inactive)
55 | CCOc1ccc(NC(=S)NC(=O)/C=C/c2ccc(OC)cc2)c([N+](=O)[O-])c1 | 47.8% (active)
56 | O=C(Nc1ccccc1C(=O)N1CCCCC1)c1ccco1 | -1.76% (inactive)
57 | CN(C(=O)CC1C(=O)NCCN1Cc1ccc(F)cc1Cl)C1CCCCC1 (configuration not stated) | -6.47% (inactive)
